Reference: ChEMBL document CHEMBL1671761, “Preclinical characterization of BI 201335, a C-terminal carboxylic acid inhibitor of the hepatitis C virus NS3-NS4A protease” (Antimicrob Agents Chemother, 2010)

Key:
[1] = molecular target: Alpha-2A adrenergic receptor (Rattus norvegicus) (UniProt P22909); test: Inhibition of rat adrenergic receptor Alpha-2 at 10 uM
Huh-7 = test: Cytotoxicity activity against human HuH7 cells by MTT assay; type: functional
How it was run: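 MTT assay in proliferating Huh-7 cells exposed 72 h to serial inhibitor dilutions; formazan read at 570 nm. CC50 taken from percent inhibition.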

Hepatitis C virus = test: Antiviral activity against HCV 2a infected in Huh7 cells assessed as inhibition of viral replication after 72 hrs by RT-PCR; type: functional, organism-based, Hepacivirus hominis; conditions: genotype 2a, Huh-7, 72 h
How it was run: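 Infectious JFH1 virus (cell culture-adapted, core K74T and NS5A C2441S) was produced by transfecting transcribed RNA into Huh-7.5 cells. Huh-7.5 cells (1×10^4/well, seeded 24 h before) were infected with virus plus a nine-concentration compound series in 0.5% DMSO for 72 h. HCV RNA was quantified by real-time RT-PCR. Mean ± SD, ≥3 experiments.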

[2] = Mean retention time in Sprague-Dawley rat at 5 mg/kg, po; type: ADME, organism-based, Sparague-Dawley; set-up: dose 5 mg/kg, route oral; conditions: in vivo
How it was run: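 Male Sprague-Dawley rats (275-300 g), fasted overnight with 10% dextrose water. Single oral dose in 0.5% Methocel/0.3% Tween 80 at 10 ml/kg. Carotid-cannula blood taken 0-8 h, with plasma from 3 rats pooled per time point. Solid-phase extraction, then LC-MS/MS at m/z 869.3 (LOQ 10 nM). Noncompartmental analysis.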

[3] = Tmax in dog at 5 mg/kg, po; type: ADME, organism-based, Canis lupus familiaris; set-up: dose 5 mg/kg, route oral; conditions: in vivo
How it was run: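 Fasted male beagle dogs (9.8-13.8 kg) given a single oral dose in 0.5% Methocel/0.3% Tween 80. Plasma taken by solid-phase extraction and measured by LC-MS/MS at m/z 869.3 (LOQ 50 nM). Noncompartmental analysis. Mean ± SE for three males.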

[4] = molecular target: Beta-secretase 1 (Homo sapiens) (UniProt P56817); test: Inhibition of human recombinant BACE-1 at 10 uM
Caspase-8 (Homo sapiens) = Caspase-8 (Homo sapiens) (UniProt Q14790); test: Inhibition of human caspase-8 at 10 uM
[5] = molecular target: Cathepsin Z (Homo sapiens) (UniProt Q9UBR2); test: Inhibition of human cathepsin X at 10 uM
Homo sapiens [6] = organism: Homo sapiens; test: Inhibition of human chymotrypsin at 10 uM
[7] = molecular target: Neutrophil elastase (Homo sapiens) (UniProt P08246); test: Inhibition of human elastase, leukocyte at 10 uM
[8] = molecular target: Coagulation factor VII (Homo sapiens) (UniProt P08709); test: Inhibition of human factor 7a at 10 uM
[9] = molecular target: Collagenase 3 (Homo sapiens) (UniProt P45452); test: Inhibition of human MMP-13 at 10 uM
[10] = molecular target: Matrix metalloproteinase-14 (Homo sapiens) (UniProt P50281); test: Inhibition of human MMP-14 at 10 uM
Homo sapiens [11] = organism: Homo sapiens; test: Inhibition of human tryptase at 10 uM
Rattus norvegicus [12] = organism: Rattus norvegicus; test: Inhibition of rat calcium channel N-type at 10 uM
[13] = molecular target: D(3) dopamine receptor (Homo sapiens) (UniProt P35462); test: Inhibition of human dopamine receptor 3 at 10 uM
[14] = molecular target: Glutamate receptor ionotropic, delta-1 (Rattus norvegicus) (UniProt Q62640); test: Inhibition of rat glutamate receptor at 10 uM
[15] = molecular target: Small conductance calcium-activated potassium channel (Rattus norvegicus) (UniProt P70604+P70606+P70605); test: Inhibition of rat Small conductance calcium-activated potassium channel at 10 uM; type: protein assay
[16] = molecular target: Thromboxane A2 receptor (Homo sapiens) (UniProt P21731); test: Inhibition of human Thromboxane A2 receptor at 10 uM
[17] = molecular target: 5-hydroxytryptamine receptor 1A (Homo sapiens) (UniProt P08908); test: Inhibition of human 5-HT1A receptor at 10 uM
[18] = molecular target: 5-hydroxytryptamine receptor 2A (Rattus norvegicus) (UniProt P14842); test: Inhibition of rat 5-HT2A receptor at 10 uM
Homo sapiens [19] = organism: Homo sapiens; test: Inhibition of human dopamine receptor 4.2 at 10 uM
[20] = molecular target: D(4) dopamine receptor (Homo sapiens) (UniProt P21917); test: Inhibition of human dopamine receptor 4.4 at 10 uM
Homo sapiens [21] = organism: Homo sapiens; test: Inhibition of human dopamine receptor 4.7 at 10 uM
Rattus norvegicus [22] = organism: Rattus norvegicus; test: Inhibition of rat GABA-A receptor, benzodiazepine central at 10 uM

Sequence of D(4) dopamine receptor (Homo sapiens) (P21917 whole entry): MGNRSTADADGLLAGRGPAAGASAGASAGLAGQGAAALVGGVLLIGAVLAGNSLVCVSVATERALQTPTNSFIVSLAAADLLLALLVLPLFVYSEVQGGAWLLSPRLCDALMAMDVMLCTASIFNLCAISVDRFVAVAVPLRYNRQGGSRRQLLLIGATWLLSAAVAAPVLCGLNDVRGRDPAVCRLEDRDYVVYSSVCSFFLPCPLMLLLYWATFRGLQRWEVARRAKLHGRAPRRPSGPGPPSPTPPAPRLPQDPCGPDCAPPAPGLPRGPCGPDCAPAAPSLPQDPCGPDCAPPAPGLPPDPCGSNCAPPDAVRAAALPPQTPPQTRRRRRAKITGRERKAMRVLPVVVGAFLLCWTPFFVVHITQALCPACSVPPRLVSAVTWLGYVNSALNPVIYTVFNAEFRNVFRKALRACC
Sequence of 5-hydroxytryptamine receptor 2A (Rattus norvegicus) (P14842 whole entry): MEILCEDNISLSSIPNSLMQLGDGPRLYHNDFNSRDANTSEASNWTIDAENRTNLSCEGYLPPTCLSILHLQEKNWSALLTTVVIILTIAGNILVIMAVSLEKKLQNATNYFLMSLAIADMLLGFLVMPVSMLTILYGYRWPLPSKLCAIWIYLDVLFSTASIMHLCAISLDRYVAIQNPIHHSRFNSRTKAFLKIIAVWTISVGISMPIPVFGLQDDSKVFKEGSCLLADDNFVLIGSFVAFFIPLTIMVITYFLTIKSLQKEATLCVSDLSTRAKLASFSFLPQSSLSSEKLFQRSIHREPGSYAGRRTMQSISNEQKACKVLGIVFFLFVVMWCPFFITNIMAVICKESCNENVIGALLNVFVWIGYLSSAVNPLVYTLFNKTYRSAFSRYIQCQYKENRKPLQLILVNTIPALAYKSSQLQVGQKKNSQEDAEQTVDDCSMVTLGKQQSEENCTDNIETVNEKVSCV
Sequence of Thromboxane A2 receptor (Homo sapiens) (P21731 whole entry): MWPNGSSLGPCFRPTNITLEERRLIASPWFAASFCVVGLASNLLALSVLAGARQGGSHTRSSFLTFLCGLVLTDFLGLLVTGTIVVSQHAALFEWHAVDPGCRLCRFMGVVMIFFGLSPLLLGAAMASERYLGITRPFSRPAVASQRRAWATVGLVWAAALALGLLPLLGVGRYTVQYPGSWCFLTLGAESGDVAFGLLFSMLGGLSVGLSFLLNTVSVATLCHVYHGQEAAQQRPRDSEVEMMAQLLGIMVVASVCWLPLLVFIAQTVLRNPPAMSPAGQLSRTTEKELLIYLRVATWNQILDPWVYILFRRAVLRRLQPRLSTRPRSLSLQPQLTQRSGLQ
Sequence of Coagulation factor VII (Homo sapiens) (P08709 61-212 limits assumed): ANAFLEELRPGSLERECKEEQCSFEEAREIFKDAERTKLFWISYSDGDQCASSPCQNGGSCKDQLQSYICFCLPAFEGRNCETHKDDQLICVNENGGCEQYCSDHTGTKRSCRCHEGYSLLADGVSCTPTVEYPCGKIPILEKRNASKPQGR
Sequence of Coagulation factor VII (Homo sapiens) (P08709 213-466 limits assumed): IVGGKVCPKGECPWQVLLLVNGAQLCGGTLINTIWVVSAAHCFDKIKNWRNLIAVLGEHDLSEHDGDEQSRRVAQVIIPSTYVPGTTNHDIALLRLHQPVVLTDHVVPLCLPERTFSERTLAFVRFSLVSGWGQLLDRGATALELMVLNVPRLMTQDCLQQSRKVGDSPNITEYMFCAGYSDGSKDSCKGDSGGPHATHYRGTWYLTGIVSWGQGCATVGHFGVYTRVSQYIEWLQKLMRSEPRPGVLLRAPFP
Sequence of Glutamate receptor ionotropic, delta-1 (Rattus norvegicus) (Q62640 whole entry): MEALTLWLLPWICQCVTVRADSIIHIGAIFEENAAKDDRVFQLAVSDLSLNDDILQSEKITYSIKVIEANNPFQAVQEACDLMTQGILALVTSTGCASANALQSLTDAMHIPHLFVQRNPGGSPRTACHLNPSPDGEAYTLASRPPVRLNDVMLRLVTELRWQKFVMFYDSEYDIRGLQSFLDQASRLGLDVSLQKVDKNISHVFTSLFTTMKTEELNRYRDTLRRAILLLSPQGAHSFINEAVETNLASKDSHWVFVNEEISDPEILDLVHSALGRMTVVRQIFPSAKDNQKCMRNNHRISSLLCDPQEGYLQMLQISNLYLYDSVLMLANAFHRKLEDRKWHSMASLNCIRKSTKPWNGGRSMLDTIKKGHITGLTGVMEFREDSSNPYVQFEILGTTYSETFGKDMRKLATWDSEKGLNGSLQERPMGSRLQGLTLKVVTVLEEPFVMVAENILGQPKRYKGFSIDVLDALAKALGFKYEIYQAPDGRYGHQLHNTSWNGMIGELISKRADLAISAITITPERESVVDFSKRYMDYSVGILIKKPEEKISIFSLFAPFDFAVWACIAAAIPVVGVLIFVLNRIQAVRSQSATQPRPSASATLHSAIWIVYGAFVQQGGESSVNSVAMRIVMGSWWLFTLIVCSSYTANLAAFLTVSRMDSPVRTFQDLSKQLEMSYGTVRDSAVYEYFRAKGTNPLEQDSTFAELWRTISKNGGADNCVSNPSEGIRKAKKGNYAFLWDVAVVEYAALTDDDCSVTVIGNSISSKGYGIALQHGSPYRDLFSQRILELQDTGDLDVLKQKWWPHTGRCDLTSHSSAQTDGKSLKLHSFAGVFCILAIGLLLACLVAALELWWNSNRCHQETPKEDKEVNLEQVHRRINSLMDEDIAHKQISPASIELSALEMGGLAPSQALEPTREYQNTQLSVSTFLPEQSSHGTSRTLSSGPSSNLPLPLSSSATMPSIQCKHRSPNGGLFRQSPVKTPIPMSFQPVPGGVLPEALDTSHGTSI
Sequence of Cathepsin Z (Homo sapiens) (Q9UBR2 whole entry): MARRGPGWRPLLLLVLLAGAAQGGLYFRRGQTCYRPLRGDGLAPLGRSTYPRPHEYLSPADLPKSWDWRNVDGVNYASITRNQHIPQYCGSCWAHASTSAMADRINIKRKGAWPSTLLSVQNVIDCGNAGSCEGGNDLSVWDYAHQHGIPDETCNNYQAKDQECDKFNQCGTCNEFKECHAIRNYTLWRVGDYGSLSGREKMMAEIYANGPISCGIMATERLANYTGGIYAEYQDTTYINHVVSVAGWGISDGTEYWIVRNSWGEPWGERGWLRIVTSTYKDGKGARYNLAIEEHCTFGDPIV
Sequence of Beta-secretase 1 (Homo sapiens) (P56817 whole entry): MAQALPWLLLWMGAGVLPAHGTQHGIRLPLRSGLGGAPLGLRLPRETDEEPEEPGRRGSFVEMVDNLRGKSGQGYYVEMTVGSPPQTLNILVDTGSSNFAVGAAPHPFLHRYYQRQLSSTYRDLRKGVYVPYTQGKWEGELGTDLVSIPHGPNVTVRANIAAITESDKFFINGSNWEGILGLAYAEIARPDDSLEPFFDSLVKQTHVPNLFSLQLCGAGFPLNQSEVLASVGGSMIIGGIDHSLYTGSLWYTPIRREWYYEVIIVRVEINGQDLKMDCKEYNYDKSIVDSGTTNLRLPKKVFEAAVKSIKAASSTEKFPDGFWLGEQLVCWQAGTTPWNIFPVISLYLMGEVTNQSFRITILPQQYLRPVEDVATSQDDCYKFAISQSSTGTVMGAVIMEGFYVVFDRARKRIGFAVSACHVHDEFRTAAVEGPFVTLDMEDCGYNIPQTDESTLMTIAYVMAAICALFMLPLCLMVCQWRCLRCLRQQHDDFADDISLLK
Sequence of Alpha-2A adrenergic receptor (Rattus norvegicus) (P22909 whole entry): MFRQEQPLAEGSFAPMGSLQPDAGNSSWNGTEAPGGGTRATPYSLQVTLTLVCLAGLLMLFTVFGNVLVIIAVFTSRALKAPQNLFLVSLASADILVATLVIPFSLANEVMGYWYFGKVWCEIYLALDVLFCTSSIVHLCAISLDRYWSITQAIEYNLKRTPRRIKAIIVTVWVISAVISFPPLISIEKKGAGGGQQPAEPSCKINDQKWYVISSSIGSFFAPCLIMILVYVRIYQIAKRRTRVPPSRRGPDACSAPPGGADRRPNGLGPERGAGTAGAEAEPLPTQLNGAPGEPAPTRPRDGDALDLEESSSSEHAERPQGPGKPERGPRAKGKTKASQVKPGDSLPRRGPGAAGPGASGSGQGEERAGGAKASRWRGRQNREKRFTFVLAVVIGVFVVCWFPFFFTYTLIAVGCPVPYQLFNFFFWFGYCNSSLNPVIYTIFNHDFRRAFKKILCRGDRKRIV
Sequence of D(3) dopamine receptor (Homo sapiens) (P35462 whole entry): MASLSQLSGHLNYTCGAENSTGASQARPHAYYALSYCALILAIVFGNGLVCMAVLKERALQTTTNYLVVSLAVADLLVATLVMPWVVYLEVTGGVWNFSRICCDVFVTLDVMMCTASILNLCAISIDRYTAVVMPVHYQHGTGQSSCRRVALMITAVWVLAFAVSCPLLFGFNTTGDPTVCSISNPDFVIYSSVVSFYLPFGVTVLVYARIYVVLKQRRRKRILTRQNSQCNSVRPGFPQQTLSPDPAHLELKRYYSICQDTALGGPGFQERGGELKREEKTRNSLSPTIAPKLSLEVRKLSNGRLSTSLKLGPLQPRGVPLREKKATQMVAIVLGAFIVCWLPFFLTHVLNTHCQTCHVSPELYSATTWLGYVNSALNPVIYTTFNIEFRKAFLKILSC
Sequence of Caspase-8 (Homo sapiens) (Q14790 217-374 limits assumed): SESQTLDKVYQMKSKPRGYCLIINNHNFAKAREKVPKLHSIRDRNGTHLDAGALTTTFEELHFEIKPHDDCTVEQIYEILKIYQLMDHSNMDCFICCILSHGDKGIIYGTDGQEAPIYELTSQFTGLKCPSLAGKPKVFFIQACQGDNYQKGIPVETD
Sequence of Caspase-8 (Homo sapiens) (Q14790 385-479 limits assumed): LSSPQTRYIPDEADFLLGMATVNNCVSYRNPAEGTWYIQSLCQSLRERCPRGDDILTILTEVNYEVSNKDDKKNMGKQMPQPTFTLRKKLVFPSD
Sequence of Neutrophil elastase (Homo sapiens) (P08246 whole entry): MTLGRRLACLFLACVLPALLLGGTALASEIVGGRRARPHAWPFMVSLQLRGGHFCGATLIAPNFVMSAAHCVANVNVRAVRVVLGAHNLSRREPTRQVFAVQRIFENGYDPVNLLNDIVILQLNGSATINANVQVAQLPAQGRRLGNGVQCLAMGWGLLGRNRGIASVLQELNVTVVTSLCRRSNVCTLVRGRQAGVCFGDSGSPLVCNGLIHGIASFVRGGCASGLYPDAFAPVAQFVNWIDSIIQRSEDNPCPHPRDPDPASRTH

`C=C[C@@H]1C[C@]1(NC(=O)[C@@H]1C[C@@H](Oc2cc(-c3csc(NC(=O)C(C)C)n3)nc3c(Br)c(OC)ccc23)CN1C(=O)[C@@H](NC(=O)OC1CCCC1)C(C)(C)C)C(=O)O` gave an inhibition [1] of 18%, a CC50 (Huh-7) of 30 µM and an EC50 (Hepatitis C virus) of 0.043 µM. It also gave an MRT [2] of 3.18 h, a Tmax [3] of 0.83 h and an inhibition [4] of 74%. It also gave an inhibition (Caspase-8 (Homo sapiens)) of 5%, an inhibition [5] of 0% and an inhibition (Homo sapiens [6]) of 0%. It also gave an inhibition [7] of 3%, an inhibition [8] of 6% and an inhibition [9] of 5%. The inhibition [10] was 3%, the inhibition (Homo sapiens [11]) was 5% and the inhibition (Rattus norvegicus [12]) was 9%. For the same molecule, the inhibition [13] was 4%, the inhibition [14] was 38% and the inhibition [15] was 2%. For the same molecule, the inhibition [16] was 47%, the inhibition [17] was 18% and the inhibition [18] was 7%. For the same molecule, the inhibition (Homo sapiens [19]) was 58%, the inhibition [20] was 39% and the inhibition (Homo sapiens [21]) was 0%. It also gave an inhibition (Rattus norvegicus [22]) of 12%.
